Beta cell apopt: inhibitors of cytokine-induced beta cell apoptosis, primary screen, luminescence | protection from apoptosis, % (no concentration beside the values) | INS-1E cytokine-induced death, ATP luminescence, 48 h; percent of positive-control rescue, neutral wells zero | 0.8% of 300,000 active;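 active = Every replicate reaches about 75%, or at least half do and their mean reaches it too, limit read from the data; inconclusive = At least half of replicates reach the limit but their mean does not; inactive = Under half of replicates reach the limit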;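 also: higher means more ATP so stronger rescue from cytokine killing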
T cruzi repl: inhibitors of intracellular T. cruzi growth, primary screen, luminescence, NIH3T3 host cells; 1.4% of 300,000 active; T. cruzi beta-gal in NIH3T3, 90 h; inhibition, % (test concentration not listed);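 active = mean inhibition across valid replicates above about 55%, limit read from the data; inconclusive = mean below that limit but half or more replicates reach it; inactive = mean below it, under half of replicates reach it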;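 also: signal also drops with host cell toxicity which is not excluded here; higher percent means less beta-gal luminescence so fewer parasites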
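Material: NIH/3T3 host cells with β-galactosidase reporter T. cruzi; Input: 5,000 host fibroblasts per well; Medium: DMEM, 2% fetal bovine serum; Compound: 50 nL DMSO compound solution per well; Schedule: 3 h host attachment, then at least 90 h co-culture; Detection: luminescent β-galactosidase signal after 60 min lysis.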
PolyA inhibitor: polyadenylation inhibitors in yeast reporter cells, primary screen, luminescence, S. cerevisiae; activity score, % at 12 µM; AID 1875, 2009; 0.02% of 300,000 active; S. cerevisiae SKY197-pL101 polyadenylation reporter, beta-gal luminescence; efflux-impaired pdr1/pdr3 knockout yeast; score 100 = 6 SD above DMSO;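 active = lowest replicate activity score at least 50, where 100 means six control SD above control mean; inconclusive = lowest score under 50 but half or more replicates reach 50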;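 also: yeast exposed to compound for 9 h at 30 °C; higher score means more reporter readthrough which indicates perturbed polyadenylation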
Calb FLC: C. albicans growth inhibition with fluconazole, primary screen, CaCi-2 strain, Alamar Blue fluorescence | 0.57% of 300,000 active | growth inhibition, % (concentration not given with the values) | AID 1979, 2009 | C. albicans CaCi-2 (fluconazole-resistant clinical isolate) + fluconazole, 48 h;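 active = growth inhibition above about 58% in most replicates, limit read from the data, passing the limit was not always enough; inconclusive = exactly half the replicates above a set limit; inactive = most replicates below a set limit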;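 also: all wells also contain fluconazole at 8 µg/ml as a sub-toxic cotreatment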
CSC inhib: cancer stem cell viability inhibitors, primary screen, luminescence; AID 2717, 2010; inhibition, % at 7.5 µM; cancer stem cell-like cells viability; 1.1% of 300,000 active; in the data active = inhibition above about 75%; inconclusive = no clear call, values can overlap the other calls; tested in HMLE shEcad cells
HIF activator: HIF pathway transcriptional activators, primary screen, cell-based, U2OS HRE-luciferase, luminescence; 0.32% of 300,000 active; U2OS HRE-luciferase reporter; normalized: DMSO 0%, desferrioxamine 100%; AID 1910, 2009; activation, % at 7.5 µM (by protocol);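 active = mean activation of at least 10% of the iron chelator positive control signal, with at least half of replicates also reaching 10%; inconclusive = mean and replicate majority disagree about reaching 10%; inactive = mean and most replicates under 10%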
Each line names hits and unclear results; the compound was inactive in the other large screens. Only some compounds are listed: those with a hit (about 3.1% of all), similar ones and a draw of the others.

Cc1ccc(NC(=O)c2c(Cl)n(C)c3ccccc23)cc1	none
O=C(N/N=C/c1ccc([N+](=O)[O-])s1)c1ccccc1	none (no result: CSC inhib)
COc1ccc(N=Nc2n(C)c3ccccc3[n+]2C)cc1	T cruzi repl 64 (no result: Beta cell apopt, CSC inhib)
Brc1ccccc1OCCNCc1ccccc1	none
CC(C)(C)CC(=O)Nc1nnc(C(F)(F)F)s1	Calb FLC 81.5
Cc1[nH]c2ccccc2c1C(=O)CSc1nc2cc(S(=O)(=O)N3CCCCC3)ccc2o1	T cruzi repl 56.7
CCCC(=O)NC(c1ccccc1OC)c1ccc2cccnc2c1O (stereo unspecified)	Beta cell apopt 95.2, T cruzi repl 81.2, Calb FLC 101.4, CSC inhib 119.4, HIF activator 69.0
CCN(CC)c1ccc(N=Cc2cc(Br)ccc2O)cc1	T cruzi repl 61.1
CSc1nc(-c2ccccc2)c(C#N)c(=O)n1C	none
CCC1CCc2sc(C(=O)O)cc2C1 (stereo unspecified)	HIF activator 65 (no result: Beta cell apopt)
CCOc1ccc2nc(NC(=O)CN3C(=O)C4CCCCC4C3=O)sc2c1 (stereo unspecified)	none
CCCc1c(NC(=O)Nc2ccc(Cl)cc2Cl)cnn1-c1ccccc1	none (no result: Beta cell apopt)
COc1ccccc1N1C(C)=CC(=C(C#N)c2nc3ccccc3s2)C=C1C	Beta cell apopt 128, T cruzi repl inconclusive
Cc1c(/C=N/Nc2nc3ccccc3[nH]2)c2ccccc2n1C	Beta cell apopt 117.0, T cruzi repl 56.4
O=C(c1ccc(F)c(F)c1)N1CCC2(CC1)NCCc1[nH]cnc12	none
Cc1nn(-c2ccccc2)c2c1c(C)c(CCC(=O)N1CCOCC1)c(=O)n2C	none
O=C(N/N=C/c1cc(Cl)ccc1O)C(=O)Nc1ccccc1OC(F)(F)C(F)F	Beta cell apopt 89, CSC inhib 96 (no result: T cruzi repl, PolyA inhibitor, Calb FLC, HIF activator)
CCc1cc(SC#N)cc(C)c1NC(=O)CCl	Beta cell apopt 99.4
CCOC(=O)C1=C(c2ccccc2)NC(SCC(=O)Nc2cccc(C)c2)=C(C#N)C1c1ccco1 (stereo unspecified)	none
c1ccc(CCNc2nc(-c3ccncc3)cs2)cc1	T cruzi repl 83
O=C(COc1ccccc1-c1ccccc1)N/N=C/c1cccc2ccccc12	CSC inhib 95
Cc1cc(N/N=C2\CC(C)CC(C)(C)C2)nc2ccccc12 (stereo unspecified)	Calb FLC 87
Oc1ccc(C2=CSC3=NCCN23)cc1O	none
CC(C)NC(=S)Nc1ccc2nc3n(c(=O)c2c1)CCCCC3	none
O=C(COc1coc(CN2CCCc3ccccc32)cc1=O)Nc1ccccc1	none
O=C(CCCCC(=O)Nc1ccc(F)cc1)Nc1ccc(F)cc1	none
Cc1cc(C(=O)OCC(=O)Nc2ccc(S(N)(=O)=O)cc2)c2ccccc2n1	Calb FLC 127
CN(C)c1ccc(CNCCC2CCOC(C)(C)C2)cc1 (stereo unspecified)	T cruzi repl 58.0 (no result: HIF activator)
COc1ccc2nc3cc(Cl)ccc3c(Nc3cc(CN4CCCC4)c(O)c(CN4CCCC4)c3)c2n1	Beta cell apopt inconclusive, T cruzi repl 58.7
c1cc2c(cc1C1CCCCC1)c1c3n2CCN=C3CCC1	T cruzi repl 71
CC(C)(C)[C@H]1CCC(=O)N([C@H](CSc2ccc(Br)cc2)Cc2ccccc2)CC1	none (no result: T cruzi repl, PolyA inhibitor, Calb FLC, HIF activator)
CC(C)(O)C#Cc1ccc(CN2CCCC(CO)(Cc3cccc(Cl)c3)C2)cc1 (stereo unspecified)	T cruzi repl 58
O=c1ccc(-c2ccccc2)nn1Cc1ccc(F)cc1	none
CCn1cc(C(=O)NCc2cccc(C(F)(F)F)c2)c(=O)c2ccc(C)nc21	none
CN(C)c1ccc(/C=C/C(=O)c2ccc3c(c2)OCCO3)cc1[N+](=O)[O-]	Calb FLC inconclusive
C/C(=N\NC(=S)Nc1cccc(C)c1)c1ccco1	T cruzi repl 76.9
CCn1nc(C)c(CN2CCCC(CO)(Cc3cccc(Cl)c3)C2)c1C (stereo unspecified)	T cruzi repl 55
CCOc1ccc(-c2nnc(SCC(=O)N3CCNC3=O)o2)cc1	none (no result: T cruzi repl, PolyA inhibitor, Calb FLC, HIF activator)
C=CCc1cc(Cl)ccc1OCCN(C)C	T cruzi repl 57
CC(C)Cc1nc2oc3c(Cl)ncnc3c2c2c1CCC2	CSC inhib 85.8
Cc1noc(C)c1CSc1nc2ccccc2nc1NS(=O)(=O)c1ccc(Cl)cc1	CSC inhib 82 (no result: Beta cell apopt)
O=C(NC(N1CCOCC1)C(Cl)(Cl)Cl)c1cc([N+](=O)[O-])cc([N+](=O)[O-])c1 (stereo unspecified)	T cruzi repl 94
Cc1cc(C)cc(NC(=O)CCC(=O)Nc2nnc(C(F)(F)F)s2)c1	none
CCOC(=O)C1(CCOc2ccccc2)CCN(Cc2cccc3nonc23)CC1	T cruzi repl 57.4
O=C(C[n+]1ccccc1)N/N=C/c1ccccc1Cl	none (no result: T cruzi repl, PolyA inhibitor, Calb FLC, HIF activator)
O=C(Nc1ccc(N2CCOCC2)c(S(=O)(=O)Nc2ccccc2Cl)c1)c1ccccc1	none (no result: T cruzi repl, PolyA inhibitor, Calb FLC, CSC inhib, HIF activator)
Cc1ccc(C)c(S(=O)(=O)Nc2ccc(O)c3ccccc23)c1	Beta cell apopt 99
O=S(=O)(c1ccc(S(=O)(=O)N2CCCC2)cc1)N1CCCCCC1	none (no result: Beta cell apopt)
O=C1C=C(c2ccc(Cl)c(C(F)(F)F)c2)C[C@@H](c2ccc3c(c2)OCO3)C1	CSC inhib 110 (no result: T cruzi repl, PolyA inhibitor, Calb FLC, HIF activator)
Cc1ccc2cc(C=C(C#N)C#N)c(N3CCCCC3)nc2c1	Calb FLC 58 (no result: HIF activator)
COc1cccc(CN(CC(=O)NCc2ccccc2)C(=O)c2csnn2)c1	none (no result: CSC inhib)
Cc1ccc(-c2ccccc2[C@@H]2C[C@H]3CN(C)C(=O)[C@]34CCCN24)o1	none
CCCOc1ccc(NCC(=O)Nc2ccc(C)cc2C)cc1	T cruzi repl 76
COC(=O)c1cc(S(=O)(=O)NCc2ccc3c(c2)OCO3)cn1C	none
CC(C)CCOC(=O)C1C(c2ccccc2)C(C(=O)O)C1c1ccccc1 (stereo unspecified)	Calb FLC 93
O=[N+]([O-])c1ccccc1CN1CCN(Cc2c[nH]c3ccccc23)CC1	Beta cell apopt 116.1
CC(=O)c1cccc(NC(=O)/C=C/c2ccc([N+](=O)[O-])s2)c1	T cruzi repl 56 (no result: Beta cell apopt, CSC inhib)

Screening results: PubChem BioAssay, Broad Institute
